Data: ChEMBL document CHEMBL1126266, “Dopaminergic and serotonergic activities of imidazoquinolinones and related compounds” (J Med Chem, 1992)

How the values were obtained:
D(2) dopamine receptor [1] = biological target: T1, D(2) dopamine receptor (Rattus norvegicus, UniProt P61169); assay: Ability to displace [3H]raclopride from dopamine receptor D2 in rat striatal homogenates.
Outline: (§1)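 Rat striatal homogenate (1:300) incubated with [3H]raclopride (80 Ci/mmol) 1 h at room temperature. Filtered over PEI-pretreated filters, rinsed with 50 mM Tris pH 7.4, counted by liquid scintillation. Nonspecific binding with 1 μM haloperidol. IC50 by log-probit analysis from at least four concentrations in triplicate; Ki calculated from IC50.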

Rattus norvegicus [2] = assay: Percent change in DOPA levels in rat brain following 1 mg/kg administration.; format: functional
Outline: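 Upjohn CF-1 rats given drug or vehicle sc. Fifteen minutes later, m-hydroxybenzylhydrazine 100 mg/kg ip was given as decarboxylase inhibitor. Control and test groups (n = 6 each) compared by unpaired t test.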

Rattus norvegicus [3] = assay: Percent change in 5-HTP levels in rat brain following 1 mg/kg administration.
[4] = biological target: T2, 5-hydroxytryptamine receptor 1A (Homo sapiens) (UniProt P08908); assay: Dose required to reduce neuronal firing of 5-HT1A cells by 50%; format: functional
T2 sequence (whole entry): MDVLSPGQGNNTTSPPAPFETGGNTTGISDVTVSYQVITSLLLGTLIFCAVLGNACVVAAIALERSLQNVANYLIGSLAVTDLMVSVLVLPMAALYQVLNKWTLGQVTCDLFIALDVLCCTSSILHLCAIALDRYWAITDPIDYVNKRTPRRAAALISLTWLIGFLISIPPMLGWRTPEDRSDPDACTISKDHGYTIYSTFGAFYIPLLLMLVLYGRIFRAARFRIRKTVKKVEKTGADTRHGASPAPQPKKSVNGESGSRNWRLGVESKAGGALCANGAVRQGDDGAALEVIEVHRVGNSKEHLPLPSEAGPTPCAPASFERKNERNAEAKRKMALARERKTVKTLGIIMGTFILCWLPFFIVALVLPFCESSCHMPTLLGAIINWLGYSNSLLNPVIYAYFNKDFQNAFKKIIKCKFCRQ
Outline: (§2)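 Male Sprague-Dawley rats (280-330 g) under chloral hydrate 400 mg/kg ip. Extracellular recording from dorsal raphe neurons (biphasic spikes, about 0.8–2.5 spikes/s), location confirmed by dye deposit. Drug in distilled water given iv via femoral vein.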

[5] = Dose required to reduce neuronal firing of DA cells by 50%; format: functional
Outline: (§3)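 Male Sprague-Dawley rats (280-330 g) anesthetized with chloral hydrate 400 mg/kg ip. Extracellular recording from substantia nigra pars compacta neurons (action potential >2.5 ms), site verified histologically. Drug in distilled water given iv via femoral vein. Firing rate measured by integrated ratemeter.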

D(2) dopamine receptor [6] = biological target: T1, D(2) dopamine receptor; assay: Compound was evaluated for its ability to displace [3H]raclopride from dopamine receptor D2 in rat striatal homogenates; outline: as §1
D(2) dopamine receptor [7] = biological target: T1, D(2) dopamine receptor; assay: Compound was evaluated for its ability to displace [3H]raclopride from Dopamine receptor D2 in rat striatal homogenates; outline: as §1
Rattus norvegicus [8] = species on record: Rattus norvegicus; assay: Dose required to reduce neuronal firing of dopaminergic cells by 50%; format: functional; outline: as §3
Rattus norvegicus [9] = species on record: Rattus norvegicus; assay: Dose required to reduce neuronal firing of serotonergic cells by 50%; format: functional; outline: as §2

T1 sequence (P61169 whole entry): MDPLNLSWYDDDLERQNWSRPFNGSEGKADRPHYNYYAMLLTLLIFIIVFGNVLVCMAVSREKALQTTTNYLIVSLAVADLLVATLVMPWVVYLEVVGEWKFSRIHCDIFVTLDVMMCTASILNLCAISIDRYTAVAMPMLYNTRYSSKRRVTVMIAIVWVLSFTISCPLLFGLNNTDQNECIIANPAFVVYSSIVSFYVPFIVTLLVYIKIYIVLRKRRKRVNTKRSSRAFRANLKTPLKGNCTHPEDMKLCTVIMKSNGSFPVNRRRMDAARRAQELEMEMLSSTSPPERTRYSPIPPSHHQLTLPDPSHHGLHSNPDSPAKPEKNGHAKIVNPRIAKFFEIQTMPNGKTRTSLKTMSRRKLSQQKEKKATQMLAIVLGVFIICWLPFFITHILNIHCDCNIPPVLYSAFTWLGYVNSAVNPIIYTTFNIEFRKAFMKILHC

C=CCN(CC=C)C1Cc2cccc3nc(O)n(c23)C1 (stereo not drawn)
Ki (D(2) dopamine receptor [1]): > 10 µM

CCCN(CCC)C1Cc2cccc3ccc(=O)n(c23)C1 (stereo not drawn)
Ki (D(2) dopamine receptor [1]): 0.315 µM
Change (Rattus norvegicus [2]): -40%
Change (Rattus norvegicus [3]): -18%

CCCNC1Cc2cccc3nc(O)n(c23)C1.Cl (stereo not drawn)
ED50 [4]: 0.65 mg/kg
ED50 [5]: 0.036 mg/kg
Ki (D(2) dopamine receptor [1]): 1.04 µM

CCCN(CCC)C1Cc2cccc3ncn(c23)C1 (stereo not drawn)
ED50 [5]: 0.219 mg/kg
Ki (D(2) dopamine receptor [1]): > 1 µM
Change (Rattus norvegicus [2]): -12%
Change (Rattus norvegicus [3]): -7%

CCCN(CCC)C1Cc2cccc3c2n(c(=O)n3C)C1 (stereo not drawn)
Ki (D(2) dopamine receptor [6]): 0.924 µM

CCCN(CCC)C1Cc2cccc3ccn(c23)C1.O=C(O)/C=C/C(=O)O (stereo not drawn)
ED50 [5]: 0.083 mg/kg
Ki (D(2) dopamine receptor [1]): 0.21 µM
Change (Rattus norvegicus [2]): -29%
Change (Rattus norvegicus [3]): -14%

CCCN(CCC)C1Cc2cccc3c2N(CC(=O)N3)C1.Cl (stereo not drawn)
ED50 [5]: 0.039 mg/kg
Ki (D(2) dopamine receptor [1]): 0.03 µM
Change (Rattus norvegicus [2]): -52%
Change (Rattus norvegicus [3]): 16%

CCCN(CCC)[C@H]1Cc2cccc3nc(O)n(c23)C1.Cl
ED50 [5]: > 1 mg/kg
Ki (D(2) dopamine receptor [6]): > 1 µM
Change (Rattus norvegicus [2]): 0.3%
Change (Rattus norvegicus [3]): 6.4%

CN1CCc2cccc3c2[C@H]1Cc1ccc(O)c(O)c1-3 [APOMORPHINE]
Change (Rattus norvegicus [2]): -55%
Change (Rattus norvegicus [3]): 4%

CCCN(CCC)C1Cc2cccc3[nH]c(=O)c(=O)n(c23)C1.Cl (stereo not drawn)
ED50 [5]: 0.088 mg/kg
Ki (D(2) dopamine receptor [1]): 0.15 µM
Change (Rattus norvegicus [2]): -37%
Change (Rattus norvegicus [3]): 6%

CCCN(CCC)C1Cc2cccc3nc(C)n(c23)C1 (stereo not drawn)
Ki (D(2) dopamine receptor [7]): > 1 µM

CCCN(CCC)C1Cc2cccc3c2N(C1)C(=O)CO3.O=C(O)/C=C/C(=O)O (stereo not drawn)
Change (Rattus norvegicus [2]): -18%
Change (Rattus norvegicus [3]): -12%

CCCCN(CCC)C1Cc2cccc3nc(O)n(c23)C1 (stereo not drawn)
Ki (D(2) dopamine receptor [1]): 0.167 µM

CCCN(CCC)C1Cc2cccc3nc(SC)n(c23)C1 (stereo not drawn)
Ki (D(2) dopamine receptor [1]): > 1 µM

Br.CCCN(CCC)[C@@H]1Cc2cccc3nc(O)n(c23)C1
Ki (D(2) dopamine receptor [6]): 0.068 µM
Change (Rattus norvegicus [2]): -50%
ED50 (Rattus norvegicus [8]): 0.0014 mg/kg
ED50 (Rattus norvegicus [9]): 0.107 mg/kg
Change (Rattus norvegicus [3]): -1.2%

CCCN(CCC)C1Cc2cccc3c2N(CC3)C1.O=C(O)/C=C/C(=O)O (stereo not drawn)
Ki (D(2) dopamine receptor [1]): > 1 µM
Change (Rattus norvegicus [2]): -33%
Change (Rattus norvegicus [3]): -13%

NC1Cc2cccc3nc(O)n(c23)C1 (stereo not drawn)
Ki (D(2) dopamine receptor [1]): > 10 µM

Oc1nc2cccc3c2n1CC(N(CC1CC1)CC1CC1)C3 (stereo not drawn)
Ki (D(2) dopamine receptor [1]): 7.73 µM

CCCN(CCC)C1Cc2cccc3nc(S)n(c23)C1 (stereo not drawn)
Ki (D(2) dopamine receptor [1]): 0.04 µM
Change (Rattus norvegicus [2]): -38%
Change (Rattus norvegicus [3]): -7%

C=CCNC1Cc2cccc3nc(O)n(c23)C1 (stereo not drawn)
Ki (D(2) dopamine receptor [1]): 0.363 µM

CCCN(CCC)C1Cc2cccc3nc(O)n(c23)C1.Cl (stereo not drawn)
ED50 [4]: 0.34 mg/kg
ED50 [5]: 0.005 mg/kg
Ki (D(2) dopamine receptor [1]): 0.207 µM
Change (Rattus norvegicus [2]): -34%
Change (Rattus norvegicus [3]): 12%

CCCCNC1Cc2cccc3[nH]c(=O)n(c23)C1 (stereo not drawn)
Ki (D(2) dopamine receptor [6]): > 10 µM

CCCN(CCC)C1Cc2cccc3oc(=O)n(c23)C1 (stereo not drawn)
Ki (D(2) dopamine receptor [1]): 0.899 µM
Change (Rattus norvegicus [2]): -27%
Change (Rattus norvegicus [3]): -6%

CCCN(CCC)C1Cc2cccc3c2N(C1)C(=O)C3 (stereo not drawn)
Ki (D(2) dopamine receptor [1]): 1.08 µM
Change (Rattus norvegicus [2]): -53%
Change (Rattus norvegicus [3]): -11%

CCCN(CCC)C1Cc2cccc3c2N(C1)C(=O)NC3 (stereo not drawn)
ED50 [4]: 0.0034 mg/kg
ED50 [5]: 0.212 mg/kg
Ki (D(2) dopamine receptor [1]): > 1 µM
Change (Rattus norvegicus [2]): -13%
Change (Rattus norvegicus [3]): -45%

CCCN(CCC)C1Cc2cccc3c2N(C1)C(=O)CC3 (stereo not drawn)
Ki (D(2) dopamine receptor [1]): 0.083 µM
Change (Rattus norvegicus [2]): -41%
Change (Rattus norvegicus [3]): -48%

CCCCN(CCCC)C1Cc2cccc3nc(O)n(c23)C1 (stereo not drawn)
Ki (D(2) dopamine receptor [1]): > 10 µM

CCCN(CCC)C1Cc2cccc3c2N(CCC3)C1 (stereo not drawn)
Ki (D(2) dopamine receptor [1]): 0.035 µM

CN(C)C1Cc2cccc3nc(O)n(c23)C1 (stereo not drawn)
Ki (D(2) dopamine receptor [1]): > 10 µM

CCCN(CCC)C1Cc2cccc3c2N(C1)C(=O)OC3.Cl (stereo not drawn)
Ki (D(2) dopamine receptor [1]): 0.292 µM
Change (Rattus norvegicus [2]): -36%
Change (Rattus norvegicus [3]): -13%

CCCN(CCC)C1Cc2cccc3c2N(C1)C(=O)C3=O (stereo not drawn)
Ki (D(2) dopamine receptor [1]): > 1 µM
Change (Rattus norvegicus [2]): -46%
Change (Rattus norvegicus [3]): -7%

CCCN(CCC)C1Cc2cccc3c2N(C1)C(=O)CN3 (stereo not drawn)
Ki (D(2) dopamine receptor [1]): 0.08 µM
Change (Rattus norvegicus [2]): -37%
Change (Rattus norvegicus [3]): -32%

Oc1nc2cccc3c2n1CC(NCC1CC1)C3 (stereo not drawn)
Ki (D(2) dopamine receptor [1]): 4 µM

CCCN(Cc1ccccc1)C1Cc2cccc3[nH]c(=O)n(c23)C1 (stereo not drawn)
Ki (D(2) dopamine receptor [1]): 1.91 µM
